The test system of one data set is MDA-MB-231 cancer cells. Briefly: Whole cellular uptake of Au. It is filed as cell-based, human. The conditions noted are these: 10 μM for 18 h, GFAAS. Put shortly: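 Adherent MDA-MB-231 cells were incubated with the test compound at 10 μM for 18 h. Whole-cell gold content was then measured by graphite furnace AAS. Data are mean ± s.e.m. (n = 3), compared by ordinary one-way ANOVA.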

Data set [1] can be described thus: Solution stability in DMEM. The data set is classed as physicochemical. Particulars: 48 h, reading at λ = 260 nm.
Data set [2] relates to MDA-MB-231 cells. Briefly: Mitochondria membrane potential determination using TMRE dye. Particulars: for effect on mitochondria membrane potential (TMRE fluorescence): 5 and 10 μM for 2 hours. It is filed as cell-based, human.
The test system of data set [3] is MRC5 (human lung fibroblast). Put plainly: Cytotoxicity in normal cells MRC5. The data set is classed as cell-based. The conditions noted are these: read-out: IC50 MRC5; mean ± S.D (n = 6).
Data set [4] deals with MDA-MB-231 (triple negative breast cancer cell). Briefly: In vitro cytotoxicity. The data set is classed as cell-based, human. The conditions noted are these: for IC50: read-out: IC50 MDA-MB-231, 72 h, MTT, mean ± S.D (n = 6). Put shortly: (§1)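 Adherent cancer cells were exposed to test compound for 72 h. The series was a 3-fold dilution starting at 100 μM.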
For data set [5], the system named is mitochondria of MDA-MB-231 cancer cells. Put plainly: Mitochondria uptake of Au. It is filed as cell-based, human. Particulars: 10 μM for 18 h, 20 million cells, GFAAS, n = 2. Put shortly:
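MDA-MB-231 cells (20 million) were treated with test compound at 10 μM for 18 h. Standard fractionation then gave pure mitochondria, and gold content was measured by GFAAS. Data are mean ± s.e.m. (n = 2), compared by ordinary one-way ANOVA.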

The next data set concerns BT-333 (glioblastoma). Put plainly: In vitro cytotoxicity. The data set is classed as cell-based, human. Particulars: read-out: IC50 BT-333; 72 h, MTT, mean ± S.D (n = 6). Summed up:
as §1

Data set [6] deals with MDA-MB-231 cells. Put plainly: Intracellular ROS determination. The data set is classed as cell-based, human. Particulars: 10 μM, 90 minutes, DCF-DA, FACS. Summed up: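 MDA-MB-231 cells were exposed to the test compound at 5 and 10 μM. The text gives 90 min of exposure, and the figure legend gives 2 h. Cells were then stained with 2′,7′-dichlorodihydrofluorescein diacetate, and intracellular fluorescence was read by flow cytometry at 488 nm. Groups were compared by ordinary one-way ANOVA.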

On to `[Au+].[Cl-].c1ccc(P(c2ccccc2)c2ccccc2P(c2ccccc2)c2ccccc2)cc1.c1ccc(P(c2ccccc2)c2ccccc2P(c2ccccc2)c2ccccc2)cc1` [1-Cl, bis-[1,2-bis-(diphenylphosphino)benzene]gold(I)], for which, in the data set with MDA-MB-231 cancer cells, the “whole cell uptake (Au content)” value is listed as “taken up more effectively compared to 1-AuCl4”. Moreover, the “solution stability in DMEM” value in data set [1] was “stable in DMEM for 48 h without the formation of new adducts or reduction in peak intensity”. In addition, the “effect on mitochondria membrane potential (TMRE fluorescence)” value in the data set with MDA-MB-231 cells [2] is “did not affect the mitochondria membrane potential significantly”. The IC50 stood at 1350 ± 40 nM in data set [3], 1140 ± 120 nM in data set [4] and 410 ± 200 nM in the data set on BT-333 (glioblastoma). Moreover, the “mitochondria uptake (Au)” value in data set [5] is listed as 214.5 nmol/20 million cells.

Turning to “bis-[1,2-bis-(diphenylphosphino)benzene]gold(III) chloride [3-AuCl4]”, the “whole cell uptake (Au content)” value in the data set with MDA-MB-231 cancer cells was “significantly higher whole cell uptake compared to their Au(I) counterparts”. The “solution stability in DMEM” value in data set [1] was “showed solution stability for 48 h but significant reduction in peak intensity after 1 h of incubation”. Moreover, the “decrease in TMRE fluorescence intensity (mitochondria membrane potential)” value in the data set on MDA-MB-231 cells [2] (10 μM, 2 hours) is “about 53%”. The “effect on mitochondria membrane potential (TMRE fluorescence)” value with MDA-MB-231 cells [2] was “concentration dependent decrease in fluorescence intensity”. For the same compound, the IC50 in data set [3] was determined as 4470 ± 50 nM; in data set [4], 1520 ± 210 nM; in the data set on BT-333 (glioblastoma), 1380 ± 230 nM. Besides, the “mitochondria uptake (Au)” value in data set [5] was determined as 375 nmol/20 million cells. In addition, in the data set with MDA-MB-231 cells [6], the “intracellular ROS produced” value is “significant difference in the ROS produced by 3-AuCl4 compared to 1-Cl”.

Regarding `[Au+].[Cl-].c1ccc(P(c2ccccc2)c2ccccc2P(c2ccccc2)c2ccccc2)cc1.c1ccc(P(c2ccccc2)c2ccccc2P(c2ccccc2)c2ccccc2)cc1` [1-BF4, bis-[1,2-bis-(diphenylphosphino)benzene]gold(I)], the half-maximal inhibitory concentration (IC50) in data set [4] was determined as 820 ± 110 nM; in the data set with BT-333 (glioblastoma) it was 660 ± 20 nM.

For `[Au+].[Cl-].c1ccc(P(c2ccccc2)c2ccccc2P(c2ccccc2)c2ccccc2)cc1.c1ccc(P(c2ccccc2)c2ccccc2P(c2ccccc2)c2ccccc2)cc1` [1-AuCl4, bis-[1,2-bis-(diphenylphosphino)benzene]gold(I)], the IC50 in data set [3] was determined as 930 ± 20 nM; in data set [4], 1780 ± 150 nM; with BT-333 (glioblastoma) it was 1300 ± 40 nM.

Take `[Au+].[Cl-].c1ccc(P(c2ccccc2)c2ccccc2P(c2ccccc2)c2ccccc2)cc1.c1ccc(P(c2ccccc2)c2ccccc2P(c2ccccc2)c2ccccc2)cc1` [1-PF6, bis-[1,2-bis-(diphenylphosphino)benzene]gold(I)]: in the data set with MDA-MB-231 cancer cells, the “whole cell uptake (Au content)” value is on record as “taken up more effectively compared to 1-AuCl4”. Further, the concentration for half-maximal inhibition (IC50) came out at 1910 ± 30 nM in data set [3], 300 ± 100 nM in data set [4] and 380 ± 20 nM with BT-333 (glioblastoma). Besides, the “fold more cytotoxic than Au(III) 3-PF6 counterpart (IC50)” value in data set [4] (in both cancer cell lines tested (MDA-MB-231, BT-333)) is 4–16 fold.

As for “bis-[1,2-bis-(diphenylphosphino)benzene]gold(III) chloride [3-PF6]”, the “whole cell uptake (Au content)” value with MDA-MB-231 cancer cells is “significantly higher whole cell uptake compared to their Au(I) counterparts”. For the same compound, the IC50 in data set [4] stood at 4920 ± 210 nM; in the data set on BT-333 (glioblastoma), 1760 ± 120 nM.
